In ChEMBL document CHEMBL4689842, “EUbOPEN Chemogenomics Library wave 1” (2021):

Tested on: U2OS
Test: Multiplex assay against U2OS
Type: toxicity, cell-based
Details: human
Procedure, shortened: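 Imaging took place on a CQ1 microscope at 37°C and 5% CO2 once compound had been added to live cells stained at seeding with Hoechst33342, BioTracker Green Microtubule Cytoskeleton Dye, MitoTracker Red and Annexin V Alexa Fluor 680. CellPathfinder machine-learning gating classed cells as Hoechst high-intensity objects or normal cells, classed normal cells as having healthy, pyknosed or fragmented nuclei, and classed pyknosed cells as mitotic or apoptotic. Tubulin, mitochondrial-mass and membrane-permeability phenotypes are per cents of the healthy-nucleus cells.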

[1] = 12 h, 1 µM, compound concentration 1 uM, replicate 1
[2] = 12 h, 1 µM, compound concentration 1 uM, replicate 2
[3] = 12 h, 10 µM, compound concentration 10 uM, replicate 1
[4] = 12 h, 10 µM, compound concentration 10 uM, replicate 2
[5] = 24 h, 1 µM, compound concentration 1 uM, replicate 1
[6] = 24 h, 1 µM, compound concentration 1 uM, replicate 2
[7] = 24 h, 10 µM, compound concentration 10 uM, replicate 1
[8] = 24 h, 10 µM, compound concentration 10 uM, replicate 2
[9] = 48 h, 1 µM, compound concentration 1 uM, replicate 1
[10] = 48 h, 1 µM, compound concentration 1 uM, replicate 2
[11] = 48 h, 10 µM, compound concentration 10 uM, replicate 1
[12] = 48 h, 10 µM, compound concentration 10 uM, replicate 2

## Cc1nc(-c2ccc(-c3ccc(C(=O)N4CCc5cc6c(cc54)C4(CCN(C)CC4)CO6)cc3)c(C)c2)no1 [SB-224289]
[1]
  Population Apoptotic (%): 50%
  Population Fragmented Nuclei (%): 11%
  Population Healthy Nuclei (%): 74%
  Population Hoechst High Intensity Objects (%): 8%
  Population Membrane Permeable-Phenotype (%): 6%
  Population Mitochondria Different-Phenotype (%): 43%
  Population Mitotic Cells (%): 50%
  Population Normal (%): 91%
  Population Pyknosed Nuclei (%): 13%
  Population Tubulin-Different-Phenotype (%): 46%
  Total Cell Count: 130
[2]
  Population Apoptotic (%): 28%
  Population Fragmented Nuclei (%): 4%
  Population Healthy Nuclei (%): 81%
  Population Hoechst High Intensity Objects (%): 12%
  Population Membrane Permeable-Phenotype (%): 10%
  Population Mitochondria Different-Phenotype (%): 42%
  Population Mitotic Cells (%): 71%
  Population Normal (%): 87%
  Population Pyknosed Nuclei (%): 14%
  Population Tubulin-Different-Phenotype (%): 37%
  Total Cell Count: 65
[3]
  Population Apoptotic (%): 62%
  Population Fragmented Nuclei (%): 19%
  Population Healthy Nuclei (%): 61%
  Population Hoechst High Intensity Objects (%): 7%
  Population Membrane Permeable-Phenotype (%): 45%
  Population Mitochondria Different-Phenotype (%): 98%
  Population Mitotic Cells (%): 37%
  Population Normal (%): 92%
  Population Pyknosed Nuclei (%): 19%
  Population Tubulin-Different-Phenotype (%): 98%
  Total Cell Count: 147
[4]
  Population Apoptotic (%): 63%
  Population Fragmented Nuclei (%): 7%
  Population Healthy Nuclei (%): 77%
  Population Hoechst High Intensity Objects (%): 11%
  Population Membrane Permeable-Phenotype (%): 54%
  Population Mitochondria Different-Phenotype (%): 100%
  Population Mitotic Cells (%): 36%
  Population Normal (%): 88%
  Population Pyknosed Nuclei (%): 15%
  Population Tubulin-Different-Phenotype (%): 100%
  Total Cell Count: 56
[5]
  Population Apoptotic (%): 53%
  Population Healthy Nuclei (%): 75%
  Population Hoechst High Intensity Objects (%): 6%
  Population Membrane Permeable-Phenotype (%): 4%
  Population Mitochondria Different-Phenotype (%): 40%
  Population Mitotic Cells (%): 46%
  Population Normal (%): 93%
  Population Pyknosed Nuclei (%): 9%
  Population Tubulin-Different-Phenotype (%): 25%
  Total Cell Count: 152
[6]
  Population Apoptotic (%): 0%
  Population Fragmented Nuclei (%): 15%
  Population Healthy Nuclei (%): 77%
  Population Hoechst High Intensity Objects (%): 9%
  Population Membrane Permeable-Phenotype (%): 6%
  Population Mitochondria Different-Phenotype (%): 38%
  Population Mitotic Cells (%): 100%
  Population Normal (%): 90%
  Population Pyknosed Nuclei (%): 7%
  Population Tubulin-Different-Phenotype (%): 22%
  Total Cell Count: 73
[7]
  Population Apoptotic (%): 75%
  Population Fragmented Nuclei (%): 24%
  Population Healthy Nuclei (%): 51%
  Population Hoechst High Intensity Objects (%): 9%
  Population Membrane Permeable-Phenotype (%): 84%
  Population Mitochondria Different-Phenotype (%): 98%
  Population Mitotic Cells (%): 25%
  Population Normal (%): 90%
  Population Pyknosed Nuclei (%): 23%
  Population Tubulin-Different-Phenotype (%): 98%
  Total Cell Count: 171
[8]
  Population Apoptotic (%): 76%
  Population Fragmented Nuclei (%): 16%
  Population Healthy Nuclei (%): 56%
  Population Hoechst High Intensity Objects (%): 11%
  Population Membrane Permeable-Phenotype (%): 86%
  Population Mitochondria Different-Phenotype (%): 100%
  Population Mitotic Cells (%): 23%
  Population Normal (%): 88%
  Population Pyknosed Nuclei (%): 26%
  Population Tubulin-Different-Phenotype (%): 100%
  Total Cell Count: 63
[9]
  Population Apoptotic (%): 54%
  Population Fragmented Nuclei (%): 12%
  Population Healthy Nuclei (%): 77%
  Population Hoechst High Intensity Objects (%): 6%
  Population Membrane Permeable-Phenotype (%): 3%
  Population Mitochondria Different-Phenotype (%): 15%
  Population Mitotic Cells (%): 45%
  Population Normal (%): 93%
  Population Tubulin-Different-Phenotype (%): 15%
  Total Cell Count: 156
[10]
  Population Apoptotic (%): 50%
  Population Fragmented Nuclei (%): 9%
  Population Healthy Nuclei (%): 80%
  Population Hoechst High Intensity Objects (%): 9%
  Population Membrane Permeable-Phenotype (%): 8%
  Population Mitochondria Different-Phenotype (%): 14%
  Population Mitotic Cells (%): 50%
  Population Normal (%): 90%
  Population Pyknosed Nuclei (%): 10%
  Population Tubulin-Different-Phenotype (%): 11%
  Total Cell Count: 88
[11]
  Population Apoptotic (%): 81%
  Population Fragmented Nuclei (%): 27%
  Population Healthy Nuclei (%): 28%
  Population Hoechst High Intensity Objects (%): 15%
  Population Membrane Permeable-Phenotype (%): 94%
  Population Mitochondria Different-Phenotype (%): 97%
  Population Mitotic Cells (%): 18%
  Population Normal (%): 84%
  Population Pyknosed Nuclei (%): 44%
  Population Tubulin-Different-Phenotype (%): 97%
  Total Cell Count: 225
[12]
  Population Apoptotic (%): 88%
  Population Fragmented Nuclei (%): 8%
  Population Healthy Nuclei (%): 46%
  Population Hoechst High Intensity Objects (%): 18%
  Population Membrane Permeable-Phenotype (%): 75%
  Population Mitochondria Different-Phenotype (%): 100%
  Population Mitotic Cells (%): 11%
  Population Normal (%): 81%
  Population Pyknosed Nuclei (%): 45%
  Population Tubulin-Different-Phenotype (%): 100%
  Total Cell Count: 85

## CC(C)(O)CNc1ncc(-c2ccnc(Nc3ccnc(Cl)c3)n2)c(CC2CC2)n1
[1]
  Population Apoptotic (%): 44%
  Population Fragmented Nuclei (%): 9%
  Population Healthy Nuclei (%): 71%
  Population Hoechst High Intensity Objects (%): 3%
  Population Membrane Permeable-Phenotype (%): 8%
  Population Mitochondria Different-Phenotype (%): 24%
  Population Mitotic Cells (%): 55%
  Population Normal (%): 96%
  Population Pyknosed Nuclei (%): 18%
  Population Tubulin-Different-Phenotype (%): 19%
  Total Cell Count: 182
[2]
  Population Apoptotic (%): 9%
  Population Healthy Nuclei (%): 78%
  Population Hoechst High Intensity Objects (%): 5%
  Population Membrane Permeable-Phenotype (%): 5%
  Population Mitochondria Different-Phenotype (%): 17%
  Population Mitotic Cells (%): 90%
  Population Normal (%): 94%
  Population Pyknosed Nuclei (%): 12%
  Population Tubulin-Different-Phenotype (%): 14%
  Total Cell Count: 97
[3]
  Population Apoptotic (%): 50%
  Population Fragmented Nuclei (%): 18%
  Population Healthy Nuclei (%): 42%
  Population Hoechst High Intensity Objects (%): 14%
  Population Membrane Permeable-Phenotype (%): 24%
  Population Mitochondria Different-Phenotype (%): 90%
  Population Mitotic Cells (%): 50%
  Population Normal (%): 85%
  Population Pyknosed Nuclei (%): 38%
  Population Tubulin-Different-Phenotype (%): 100%
  Total Cell Count: 202
[4]
  Population Apoptotic (%): 15%
  Population Fragmented Nuclei (%): 10%
  Population Healthy Nuclei (%): 64%
  Population Hoechst High Intensity Objects (%): 7%
  Population Membrane Permeable-Phenotype (%): 28%
  Population Mitochondria Different-Phenotype (%): 96%
  Population Mitotic Cells (%): 84%
  Population Normal (%): 92%
  Population Pyknosed Nuclei (%): 26%
  Total Cell Count: 93
[5]
  Population Apoptotic (%): 35%
  Population Fragmented Nuclei (%): 6%
  Population Healthy Nuclei (%): 75%
  Population Hoechst High Intensity Objects (%): 3%
  Population Membrane Permeable-Phenotype (%): 5%
  Population Mitochondria Different-Phenotype (%): 22%
  Population Mitotic Cells (%): 64%
  Population Normal (%): 96%
  Population Pyknosed Nuclei (%): 18%
  Population Tubulin-Different-Phenotype (%): 10%
  Total Cell Count: 196
[6]
  Population Apoptotic (%): 20%
  Population Fragmented Nuclei (%): 11%
  Population Healthy Nuclei (%): 74%
  Population Hoechst High Intensity Objects (%): 4%
  Population Membrane Permeable-Phenotype (%): 10%
  Population Mitochondria Different-Phenotype (%): 20%
  Population Mitotic Cells (%): 80%
  Population Normal (%): 95%
  Population Pyknosed Nuclei (%): 15%
  Population Tubulin-Different-Phenotype (%): 16%
  Total Cell Count: 136
[7]
  Population Apoptotic (%): 52%
  Population Fragmented Nuclei (%): 26%
  Population Healthy Nuclei (%): 22%
  Population Hoechst High Intensity Objects (%): 12%
  Population Membrane Permeable-Phenotype (%): 47%
  Population Mitochondria Different-Phenotype (%): 100%
  Population Mitotic Cells (%): 47%
  Population Normal (%): 87%
  Population Pyknosed Nuclei (%): 51%
  Population Tubulin-Different-Phenotype (%): 100%
  Total Cell Count: 240
[8]
  Population Apoptotic (%): 47%
  Population Fragmented Nuclei (%): 14%
  Population Healthy Nuclei (%): 40%
  Population Hoechst High Intensity Objects (%): 14%
  Population Mitochondria Different-Phenotype (%): 89%
  Population Mitotic Cells (%): 52%
  Population Normal (%): 85%
  Population Pyknosed Nuclei (%): 44%
  Total Cell Count: 105
[9]
  Population Apoptotic (%): 45%
  Population Fragmented Nuclei (%): 6%
  Population Hoechst High Intensity Objects (%): 2%
  Population Membrane Permeable-Phenotype (%): 9%
  Population Mitochondria Different-Phenotype (%): 10%
  Population Mitotic Cells (%): 54%
  Population Normal (%): 97%
  Population Pyknosed Nuclei (%): 17%
  Population Tubulin-Different-Phenotype (%): 7%
  Total Cell Count: 130
[10]
  Population Apoptotic (%): 50%
  Population Fragmented Nuclei (%): 13%
  Population Healthy Nuclei (%): 76%
  Population Hoechst High Intensity Objects (%): 3%
  Population Membrane Permeable-Phenotype (%): 17%
  Population Mitochondria Different-Phenotype (%): 24%
  Population Mitotic Cells (%): 50%
  Population Normal (%): 96%
  Population Pyknosed Nuclei (%): 10%
  Population Tubulin-Different-Phenotype (%): 22%
  Total Cell Count: 90
[11]
  Population Apoptotic (%): 82%
  Population Fragmented Nuclei (%): 35%
  Population Healthy Nuclei (%): 12%
  Population Hoechst High Intensity Objects (%): 15%
  Population Membrane Permeable-Phenotype (%): 50%
  Population Mitochondria Different-Phenotype (%): 90%
  Population Mitotic Cells (%): 17%
  Population Normal (%): 84%
  Population Pyknosed Nuclei (%): 51%
  Population Tubulin-Different-Phenotype (%): 100%
  Total Cell Count: 308
[12]
  Population Apoptotic (%): 61%
  Population Fragmented Nuclei (%): 19%
  Population Healthy Nuclei (%): 23%
  Population Hoechst High Intensity Objects (%): 17%
  Population Membrane Permeable-Phenotype (%): 100%
  Population Mitochondria Different-Phenotype (%): 100%
  Population Mitotic Cells (%): 38%
  Population Normal (%): 82%
  Population Pyknosed Nuclei (%): 56%
  Total Cell Count: 141
